In brackets after ≈: the same amount, converted by molar mass.
Experiments:
[1] = species on record: Homo sapiens; test: Bronchorelaxant activity in human small airways assessed as remaining contraction at 1 uM relative to LTD4; assay type: functional
In short: (§1)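 Isolated human small airways (inner diameter <2.0 mm) were mounted in a previously described apparatus and contracted with LTD4. The test item was added, usually at 10 μM and also at 1 μM. %RC is the contraction remaining with the test item, expressed against the maximum LTD4-evoked contraction without it.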

[2] = species on record: Homo sapiens; test: Bronchorelaxant activity in human small airways assessed as remaining contraction at 10 uM relative to LTD4; assay type: functional; in short: as §1
[3] = Lipophilicity log D of the compound at pH 7.4; assay type: physicochemical; details: buffer
[4] = species on record: Homo sapiens; test: Bronchorelaxant activity in human small airways assessed as remaining contraction at 10 uM relative to histamine; assay type: functional
In short: (§2)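 Isolated human small airways (inner diameter <2.0 mm) were contracted with acetylcholine, with histamine, or with a cocktail of LTD4, acetylcholine and histamine. Test item at 10 μM; relaxation of each induced contraction was recorded.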

[5] = Aqueous solubility of the compound; assay type: physicochemical
[6] = species on record: Homo sapiens; test: Bronchorelaxant activity in human small airways assessed as remaining contraction; assay type: functional; in short: as §1
[7] = species on record: Homo sapiens; test: Bronchorelaxant activity in human small airways assessed as remaining contraction at 10 uM relative to acetylcholine and histamine combination; assay type: functional; in short: as §2
[8] = species on record: Homo sapiens; test: Bronchorelaxant activity in human small airways assessed as remaining contraction at 10 uM relative to acetylcholine; assay type: functional; in short: as §2

Structure (SMILES)	Activity [1] [%]	Activity [2] [%]	also measured
Cc1nc(C(F)(F)F)ccc1/C=C/C(=O)N1CCc2c(Cl)c(O)c(O)c(Cl)c2C1	71	9	–
Cc1cc(C(F)(F)F)cnc1CCCC(=O)N1CCc2c(Cl)c(O)c(O)c(Cl)c2C1	67	7	–
O=C(CCc1ccc(C(F)(F)F)nc1)N1CCc2c(F)c(O)c(O)c(F)c2C1	–	85	–
O=C(CCCc1ccc([N+](=O)[O-])cn1)N1CCc2c(Cl)c(O)c(O)c(Cl)c2C1	74	33	–
O=C(CCCc1ccc(C(F)(F)F)cn1)N1CCc2c(Cl)c(O)c(O)c(Cl)c2C1	72	19	–
O=C(CCc1ccc(C(F)(F)F)nc1)N1CCc2c(Cl)c(O)c(O)c(Cl)c2C1	–	29	–
O=C(CCCc1ncc(C(F)(F)F)cc1C1CCCCC1)N1CCc2c(Cl)c(O)c(O)c(Cl)c2C1	–	77	–
O=C(CCCc1ccc(C(F)(F)F)nc1)N1CCc2c(Cl)c(O)c(O)c(Cl)c2C1	93	26	–
COc1ccc(CCCC(=O)N2CCc3c(Cl)c(O)c(O)c(Cl)c3C2)nc1	96	31	–
C/C(=C\C(=O)N1CCc2c(Cl)c(O)c(O)c(Cl)c2C1)c1ccc(C(F)(F)F)nc1	74	7	logD [3]: 3.5; Activity [4]: 97%; solubility [5]: 18 µM (≈ 8.05 µg/mL); ED50 [6]: 2270 nM; Activity [7]: 82%; Activity [8]: 93%
O=C(CCCc1ncc(C(F)(F)F)cc1-c1ccccc1)N1CCc2c(Cl)c(O)c(O)c(Cl)c2C1	90	38	–
O=C(CCCc1ccc(Cl)cn1)N1CCc2c(Cl)c(O)c(O)c(Cl)c2C1	85	15	–
O=C(CCCc1ccc(F)cn1)N1CCc2c(Cl)c(O)c(O)c(Cl)c2C1	89	25	–
O=C(/C=C/c1ccccc1)N1CCc2c(Cl)c(O)c(O)c(Cl)c2C1	83	41	–
O=C(/C=C/c1ccc(F)cn1)N1CCc2c(Cl)c(O)c(O)c(Cl)c2C1	–	24	–
O=C(/C=C/c1ccc(C(F)(F)F)nc1)N1CCc2c(Cl)c(O)c(O)c(Cl)c2C1	87	6	–
Cc1c(O)c(O)c(C)c2c1CCN(C(=O)/C=C/c1ccc(C(F)(F)F)nc1)C2	–	75	–
N#Cc1ccc(CCCC(=O)N2CCc3c(Cl)c(O)c(O)c(Cl)c3C2)nc1	86	34	–
O=C(/C=C/c1ccc(O)cc1)N1CCc2c(Cl)c(O)c(O)c(Cl)c2C1	–	32	–
CS(=O)(=O)c1ccc(CCCC(=O)N2CCc3c(Cl)c(O)c(O)c(Cl)c3C2)nc1	99	72	–
O=C(CCCc1ccc(Cl)cc1)N1CCc2c(Cl)c(O)c(O)c(Cl)c2C1	80	16	–
O=C(CCCc1ncc(C(F)(F)F)cc1Cl)N1CCc2c(Cl)c(O)c(O)c(Cl)c2C1	61	5	–
Cc1nc(C(F)(F)F)ncc1/C=C/C(=O)N1CCc2c(Cl)c(O)c(O)c(Cl)c2C1	88	18	–
O=C(/C=C/c1ccc(C(F)(F)F)nc1)N1CCc2c(c3c(c4c2CCO4)OCC3)C1	–	91	–
O=C(/C=C/c1cccnc1)N1CCc2c(Cl)c(O)c(O)c(Cl)c2C1	100	44	–
